# An excerpt weighted towards active compounds, which were near 1.6% of everything screened.
# TLR4-MyD88 BLA = inhibitors of TLR4-MyD88 association in cells, primary screen, cell-based, HeLa CL3-4, BLA complementation, FRET ratio; HeLa CL3-4 TLR4/MyD88 BLA complementation; Toll-like receptor 4 (Homo sapiens) + Myeloid differentiation primary response protein …; 200,000 compounds, 0.18% hits; inhibition, % at 8.4 µM; in the data active means inhibition above about 25%;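 further: 0% = vehicle and 100% = reference inhibitor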
# TLR9-MyD88 inh = inhibitors of TLR9-MyD88 association in cells, primary screen, cell-based, CHO, BLA complementation, fluorescence | Toll-like receptor 9 (Homo sapiens) + Myeloid differentiation primary response protein … | CCF4 FRET ratio | inhibition, % at 4.98 µM | 340,000 compounds, 0.21% hits;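 active means inhibition above the mean over all tested compounds plus 3 SD, cut at about 21% in these data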;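 further: 0% = DMSO only wells and 100% = clavulanate BLA inhibitor control wells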
# NOD2-RIPK2 inh = NOD2-RIPK2 binding disruptors in cells, primary screen, fluorescence, CHO cells, BLA complementation; inhibition, % at 4.98 µM; AID 624267, 2012; Receptor-interacting serine/threonine-protein kinase 2 (Homo sapiens), O43353; CCF4 ratio; 360,000 compounds, 0.38% hits; in the data active means inhibition above about 21%;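 further: 0% = vehicle only and 100% = reference blocker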
# ABHD5 PLIN5 PPI = ABHD5-PLIN5 interaction inhibitors, primary screen, cell lysate, split luciferase complementation, luminescence; Perilipin-5 (Homo sapiens) + 1-acylglycerol-3-phosphate O-acyltransferase ABHD5 (Homo …; inhibition, % at 4 µM; Split G. princeps luciferase complementation, 4 h; 360,000 compounds, 0.78% hits; AID 602281, 2012;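 active means inhibition above the mean inhibition across every tested compound plus 3 SD, cut at about 22% in these data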;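 further: 0% = DMSO only wells and the 100% control is not disclosed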
# Dynein cargo inh = inhibitors of GR-EGFP nuclear translocation, primary screen, dynein cargo transport inhibitor project, imaging, high-content, 3617.4 mouse cells; test concentration mostly 20 µM; stimulated with dexamethasone, 1 µM; active compounds read low; 220,000 compounds, 0.47% hits; z-score, hits read low;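 active means plate z-score of nuclear minus cytoplasmic receptor signal below a set negative limit, without overly bright fluorescence or cell loss, cut at about -3.5 in these data, passing the limit was not always enough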;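 further: z-score of nuclear minus cytoplasmic ring GR-EGFP intensity difference per well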
#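 Buffer or medium: tet-free, stripped-serum medium; reagent: dexamethasone at 1.0 µM final, 30 min; incubation: 48 h induction, 1 h compound, 30 min dex at 37 °C; measured by: formaldehyde fixation, Hoechst nuclear stain, 10x automated fluorescence imaging; read-out: nuclear-to-cytoplasmic GR-EGFP distribution per well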
# B2AR ag = beta2AR agonists driving receptor internalization, primary screen, cell-based, FAP fluorogen, flow cytometry; response, % (test concentration not listed); Am2.2-beta2AR cells; Beta-2 adrenergic receptor (Homo sapiens), P07550; 340,000 compounds, 0.43% hits;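 active means response above a set limit, near 3 SD of response in nonfluorescent compounds, cut at about 42% in these data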
# Active calls of the source: *; x = no result given.
SMILES,TLR4-MyD88 BLA,TLR9-MyD88 inh,NOD2-RIPK2 inh,ABHD5 PLIN5 PPI,Dynein cargo inh,B2AR ag
CCOC(=O)c1sc2nc(-c3ccco3)c3c(c2c1N)CC(C)(C)OC3,x,6,4,30*,x,-9
CC(=O)c1c(C)[nH]c(C(=O)COC(=O)Cc2ccccc2F)c1C,x,0,-11,-1,x,59*
Cc1nc2ccccn2c1C(=O)N=Nc1c(O)n(CCC(C)C)c2ccccc12,-7,-3,3,-4,-0.13,45*
CNc1nnc(-c2cc3cc(Cl)ccc3oc2=O)s1,12,17,3,-1,0.62,-5
COc1ccc2ccc(O)c(CN(C)CC(=O)Nc3ccccc3C(F)(F)F)c2c1,x,7,9,22*,x,9
Cn1cc(CNCc2cn(C)nc2-c2ccc(C3CCCCC3)cc2)cn1,-5,-1,-6,22*,0.88,28
O=C(Nc1cccc(Cl)c1)c1nc[nH]c1C(=O)Nc1ccccc1F,x,-4,-1,-5,x,x
CCOc1ccc2oc(C(=O)O)c(C)c2c1,x,4,-8,-3,0.14,3
CC(=O)OC[C@H]1O[C@@H](O/N=C/[C@@H](C)[C@H](OCc2ccccc2)C(C)C)[C@H](OC(C)=O)[C@@H](OC(C)=O)[C@@H]1OC(C)=O,-4,x,x,x,0.75,x
COc1ccc2sc(N(CCCN(C)C)C(=O)c3ccc(S(=O)(=O)N4CCCc5ccccc54)cc3)nc2c1,x,-7,4,11,x,53*
COc1ccc(Cn2c(C)nc3c(c2=O)c2nc4ccccc4nc2n3Cc2ccco2)cc1,x,3,15,33*,x,12
Clc1cccc(-c2cccc3nccn23)c1,x,x,-2,2,x,x
CSc1ncc(CN2CCCC(C(=O)Nc3ccc(-c4ccco4)cc3)C2)cn1 (configuration not stated),x,-5,8,35*,x,14
Cc1ccc(N(Cc2ccccc2)C(=O)CSC(C)C(=O)Nc2cc(C)on2)cc1 (configuration not stated),x,0,8,2,x,x
CCOC(=O)[C@]12CCCC=C1N(Cc1ccccc1)C(=O)[C@H](CC(=O)N1CCOCC1)C2,x,x,-5,0,x,x
C=CCNC(=O)/C(C#N)=C\c1cc(Cl)c(O)c(OCC)c1,2,-7,-4,-1,1,1
CN(C)CCNc1ncnc2c1ncn2[C@H]1CN(CCc2ccccc2)C[C@@H](CO)O1,x,x,-3,3,x,x
Cc1cc(/C=C\c2ccc3cc(N(C)C)ccc3[n+]2C)c(C)n1-c1ccccc1,x,-1,7,26*,x,x
CCS(=O)(=O)c1c([N+](=O)[O-])ncn1C,5,-6,1,20,-2.7,16
CC1=C/C(=N\OS(=O)(=O)c2ccccc2)C(C(C)C)=CC1=O,9,-6,16,21,-4.7*,17
COc1ccc2cc(CN(Cc3ccco3)Cc3nnnn3C3CCCCC3)c(=O)[nH]c2c1,-6,-7,-4,-2,0.17,-11
Cc1ccc(OCC(=O)NNC(=O)C2CCN(c3nccc(C)n3)CC2)cc1,7,0,6,9,1.3,105*
Cc1ccccc1P(=O)(c1ccccc1)c1ccccc1C,x,1,-5,-9,x,x
COc1ccc(CNC(=O)C[C@H]2C[C@H](C(=O)N3CCCCC3)[C@@]3(CCc4ccccc4)c4[nH]c5cc(-c6ccco6)ccc5c4CCN3C2=O)cc1OC,x,-4,-9,45*,x,0
O=C(NC1CCCCC1)c1ccc(-c2ccccc2F)o1,x,-4,4,23*,x,4
SMILES,TLR4-MyD88 BLA,TLR9-MyD88 inh,NOD2-RIPK2 inh,ABHD5 PLIN5 PPI,Dynein cargo inh,B2AR ag
CN(C)CCCNC(=S)NCC(c1ccc(Cl)cc1Cl)c1c[nH]c2ccccc12 (configuration not stated),x,-1,3,15,x,47*
CC(=O)Nc1cncc(-c2cccc(C(=O)N3CCOCC3)c2)n1,x,x,-8,3,x,x
CC1(C)C(/C=C/C=C/C=C/C=C2\N(CCCCS(=O)(=O)O)c3ccc4ccccc4c3C2(C)C)=[N+](CCCCS(=O)(=O)[O-])c2ccc3ccccc3c21,x,13,1,54*,x,58*
CCOC(=O)c1c(C)n(-c2ccc(C)cc2)c2ccc(OCC(O)CN3CCN(C)CC3)cc12 (configuration not stated),6,4,-6,22*,-2.6,26
CC12CC3OC3CC1CCC1C2CCC2(C)C1CCC21OCCO1 (configuration not stated),x,1,-12,0,x,76*
COc1ccc(CC(=O)NC2CCCCCC2)c(OC)c1,x,-25,-8,0,x,0
Oc1[nH]c2ccccc2c1N=Nc1ccccn1,x,-4,-10,5,x,-25
CC1=C(C(=O)N2CCOCC2)CC(CC(=O)NCC2CCCCC2)C(=O)N1CCC1=CCCCC1 (configuration not stated),x,5,0,-6,x,x
CCOc1ccccc1/C=C/C(=O)N1CCN(C(=O)c2ccco2)CC1,x,4,-1,10,x,84*
COc1ccc(C(=O)/C=C/C(=O)N(Cc2ccccc2OC)C(C(=O)NC2CCCCC2)c2ccncc2)c(O)c1 (configuration not stated),-25,-6,3,1,-0.51,1
O=C1CCC(/C=C/c2ccccc2)=NN1Cc1ccccc1Cl,11,4,3,2,-0.93,43*
COCCN(CC(=O)Nc1cccc(S(=O)(=O)N2CCCC2)c1)Cc1nc2ccccc2c(=O)[nH]1,x,6,3,-2,x,16
O=C(O)c1ccc(N/N=C/c2cc3cc4c(cc3nc2Cl)OCCO4)cc1,x,-3,-79,-1,-0.64,45*
CC1(C)CC[C@]2(C(=O)n3ccnc3)CC[C@]3(C)[C@H](C(=O)C=C4[C@@]5(C)C=C(C#N)C(=O)C(C)(C)[C@@H]5CC[C@]43C)[C@@H]2C1,x,-8,-5,3,x,59*
CC(C)(C)c1ccc(C(=O)Nc2ccc(Cl)cc2)cc1,-8,6,3,-5,2.1,1
COc1ccc(/C=C/C(=O)c2ccccc2)cc1COc1ccc(F)cc1,7,0,-4,22*,-0.68,19
Cc1ccccc1-n1c(=O)cc(N2CC(C)OC(C)C2)[nH]c1=O (configuration not stated),-2,-4,3,23*,-0.076,-6
O=C(/C=C/c1c(F)cccc1Cl)Nc1ncccn1,0,-26,-10,-1,-0.58,-19

# Assay outcomes: PubChem BioAssay, several laboratories
